Source: PubChem BioAssay (Sanford-Burnham Center for Chemical Genomics)
Only some compounds are listed: those with a hit (about 2% of all), similar ones and a draw of the others.
LMPTP block = LMPTP (human) inhibition. inhibition, % at 20 µM. AID 651560. actives 0.22% (n = 360,000). recombinant LMPTP-A, OMFP fluorogenic substrate, fluorescence intensity;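 active = compounds that cut the enzyme signal by at least half of the control window in the single-dose screen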;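 also: plate controls were DMSO wells with enzyme plus substrate for no effect and substrate without enzyme for full effect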
Target sequence (P24666 whole entry, looked up): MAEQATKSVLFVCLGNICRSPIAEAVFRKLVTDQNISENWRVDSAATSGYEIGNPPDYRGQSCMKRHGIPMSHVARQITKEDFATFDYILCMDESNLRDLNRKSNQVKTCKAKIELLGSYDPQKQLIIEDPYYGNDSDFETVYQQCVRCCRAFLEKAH
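Test system – LMPTP-A enzyme · Amount – LMPTP-A at 0.625 nM final in the reaction · Buffer or medium – Bis-Tris pH 6.0, DTT, detergent · Reagent – OMFP 400 µM · Doses – single 20 µM dose · Schedule – reaction 50 min, room temperature, dark · Detection – fluorescence intensity of OMFP turnover product · Evaluation – percent inhibition versus substrate-only and uninhibited controls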
Scp-1 inhibitor = Scp-1 (human) phosphatase inhibition; Recombinant Scp1, phosphopeptide, malachite green phosphate absorbance; inhibition, % at 20 µM; actives 0.88% (n = 340,000);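 active = inhibition above about 50% at 20 µM, limit read from the data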;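 also: plate controls were DMSO wells with enzyme for no effect and wells lacking enzyme for full effect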
Target sequence (Q9GZU7 76-261 limits assumed): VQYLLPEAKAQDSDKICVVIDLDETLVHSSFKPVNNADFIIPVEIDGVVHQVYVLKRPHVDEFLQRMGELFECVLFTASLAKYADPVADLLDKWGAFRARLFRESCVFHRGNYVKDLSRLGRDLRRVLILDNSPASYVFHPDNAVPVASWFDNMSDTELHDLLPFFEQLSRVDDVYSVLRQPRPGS
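Times: enzyme reaction 45 min at room temperature, colour 5 min, stabilisation 30 min. Material: SCP-1 catalytic fragment, aa 76-261. Medium: Acidic Tris acetate buffer with magnesium and detergent. Signal: colorimetric free-phosphate detection, absorbance 630 nm. Read-out basis: % inhibition of SCP-1 phosphate liberation. Reagent: Phosphorylated 17-residue peptide substrate.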
DNMT1 inh = inhibitors of human DNMT1 | P26358 | DNMT1 molecular beacon, Hinp1I cleavage, fluorescence | inhibition (reported as % activation of signal), % at 10 µM | actives 0.83% (n = 360,000) | AID 588458
STEP block = blocks human striatal-enriched tyrosine phosphatase; recombinant STEP, OMFP fluorogenic substrate, fluorescence; actives 0.25% (n = 360,000); P54829; inhibition, % at 20 µM; AID 588621;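 active = inhibition at 20 µM, scaled per plate between control wells, above about 37%, limit read from the data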;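 also: 0% = DMSO with enzyme and substrate and 100% = substrate only without enzyme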
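Measure: Control-normalized % inhibition with plate pattern correction | Test system: STEP phosphatase, cell-free reaction | Medium: pH 6.0 Bis-Tris with DTT and Tween 20 | Technique: Fluorescence, 480/540 nm | Times: Reaction 20 min, ambient temperature | Doses: Single compound dose of 20 µM, 1% DMSO final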
SUMO1-SIM PPI = SUMO1-SIM interaction modulation. P63165. SUMO1 binding to a labelled peptide, TR-FRET, 1 h. inhibition, % at 20 µM. actives 0.33% (n = 360,000). AID 602429; in the data active = inhibition above about 37%
Target sequence (P63165 whole entry, looked up): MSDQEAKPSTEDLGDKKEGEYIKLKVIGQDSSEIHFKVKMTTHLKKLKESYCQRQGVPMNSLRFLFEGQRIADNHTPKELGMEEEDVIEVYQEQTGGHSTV
CSN inh = inhibitors of human CSN-mediated cullin deneddylation | Q92905 | Purified CSN, SCF-Nedd8-OG deneddylation, fluorescence polarization | inhibition, % at 12.5 µM | actives 0.38% (n = 360,000) | AID 651999;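 active = pattern-corrected inhibition above about 35%, with an unprinted fluorescence ratio check between 0.5 and 1.5, limit read from the data, passing the limit was not always enough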;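 also: 0% = enzyme with substrate and 100% = substrate without enzyme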
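Assay system: Purified human Csn5 enzyme expressed in HEK293T cells | Amount: Enzyme 0.24 nM | Measured by: Fluorescence polarization readout | Medium: Tris/NaCl/DTT buffer, pH 7.5 | Compound dosing: One concentration, 12.5 µM, 0.25% DMSO | Times: 90 min incubation of compound, enzyme and substrate at room temperature | Control set: no-enzyme wells high, enzyme-with-substrate wells low | Read-out: % inhibition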
CSN deneddyl val = validation of inhibitors of human CSN-mediated cullin deneddylation. Csn5 deneddylation of SCF-Nedd8OG, fluorescence polarization, 90 min. AID 720654. actives 62% (n = 540). shares compounds with CSN inh. inhibition, % at 16.6 µM;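 also: 0% = DMSO with enzyme and 100% = no enzyme wells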
MMP2 cntr CSN = MMP-2 (human) inhibition, counter-screen for CSN hits; inhibition, % at 16.6 µM; recombinant MMP-2, FRET substrate fluorescence, 60 min; AID 720655; shares compounds with CSN inh; actives 33% (n = 540);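 active = corrected plate-normalized z-score of 5 or more, or -5 or less, or inhibition of 15% or more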;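 also: plate controls were DMSO wells with enzyme for no effect and buffer wells lacking MMP-2 for full effect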
Thrombin cntr = thrombin (bovine) inhibition, counter-screen for CSN hits. shares compounds with CSN inh. bovine thrombin cleavage of Ub4-pepOG, fluorescence polarization. inhibition, % at 16.6 µM. actives 49% (n = 540). AID 720656;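 active = inhibition at or above a set limit, with a fluorescence interference ratio between 0.5 and a set maximum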
Starred values were filed as active, the others as inactive. Rule as the data show it, unless noted: active = inhibition above about 50%; inactive = the rest.

What do the screens show for `C(=C\c1ccco1)/C1=NN(c2ccccc2)C(c2ccco2)C1` (stereo not drawn)?
LMPTP block: 3.2; Scp-1 inhibitor: -15.6; DNMT1 inh: 24.9; STEP block: 0.2; SUMO1-SIM PPI: -4.6; CSN inh: 84.0*; CSN deneddyl val: 62.5*; MMP2 cntr CSN: -3.1; Thrombin cntr: 31.4*

How did Nc1cccc2cc(S(=O)(=O)O)ccc12 do in these assays?
LMPTP block: 4.0; Scp-1 inhibitor: 61.6*; DNMT1 inh: 62.4*; STEP block: 22.4; SUMO1-SIM PPI: 25.5; CSN inh: 36.5*; CSN deneddyl val: 67.1*; MMP2 cntr CSN: 10.1; Thrombin cntr: -11.2

How did O=[N+]([O-])c1cccc2c3c([nH]c12)CCCC3 do in these assays?
LMPTP block: 1.1; Scp-1 inhibitor: -12.8; DNMT1 inh: 0.0; STEP block: 3.1; SUMO1-SIM PPI: -18.8; CSN inh: -2.2

How did N#CC(C#N)=C(N)/C(C#N)=C/c1cc(O)c(O)c(O)c1 do in these assays?
LMPTP block: 50.6*; Scp-1 inhibitor: -0.7; DNMT1 inh: -1.6; STEP block: 1.9; SUMO1-SIM PPI: -20.5; CSN inh: 122.1*; CSN deneddyl val: 10.8; MMP2 cntr CSN: 9.3; Thrombin cntr: 57.4*

Results for O=C(Nc1nc2ccc(F)cc2s1)C1=COCCO1 ?
LMPTP block: 1.0; Scp-1 inhibitor: -1.2; DNMT1 inh: -2.0; STEP block: 0.4; SUMO1-SIM PPI: 7.2; CSN inh: -2.1

What do the screens show for `C=CCn1c(N)c(C(=O)NCC2CCCO2)c2nc3ccccc3nc21` (stereo not drawn)?
LMPTP block: 3.9; Scp-1 inhibitor: -13.5; DNMT1 inh: 8.6; STEP block: 0.0; SUMO1-SIM PPI: 43.9*; CSN inh: 36.0*; CSN deneddyl val: 101.2*; MMP2 cntr CSN: 0.8; Thrombin cntr: -0.4

How did COc1cccc2c1C(=O)C=C(C)C2=O do in these assays?
LMPTP block: -1.3; Scp-1 inhibitor: -10.3; DNMT1 inh: -17.2; STEP block: 3.8; SUMO1-SIM PPI: -14.4; CSN inh: -2.2

Results for N#C/C(=C/c1ccc(N2CCCCCC2)o1)c1ccc(Cl)cc1 ?
LMPTP block: 1.7; Scp-1 inhibitor: -1.2; DNMT1 inh: 7.0; STEP block: -5.6; SUMO1-SIM PPI: -27.0; CSN inh: 78.3*; CSN deneddyl val: 188.1*; MMP2 cntr CSN: -34.4*; Thrombin cntr: 58.5*

What do the screens show for `S=c1[nH]nc(-c2cc(-c3ccccc3)n[nH]2)n1/N=C/c1ccc(Br)s1`?
LMPTP block: 28.4; Scp-1 inhibitor: 0.1; DNMT1 inh: 27.8; STEP block: 2.6; SUMO1-SIM PPI: 60.8*; CSN inh: 35.8*; CSN deneddyl val: 82.1*; MMP2 cntr CSN: 20.5*; Thrombin cntr: 2.3

How did CCOC(=O)C1CCCN(C2=NC(=O)/C(=C/c3ccc(N(C)C)cc3)S2)C1 (stereo not drawn) do in these assays?
LMPTP block: 5.7; Scp-1 inhibitor: 9.2; DNMT1 inh: 9.3; STEP block: -3.7; SUMO1-SIM PPI: -62.4; CSN inh: 113.8*; CSN deneddyl val: 171.3*; MMP2 cntr CSN: 14.4; Thrombin cntr: 11.8

What do the screens show for `CCOC(=O)C1C(=O)NC(c2ccccc2)=NC1c1ccc(Br)cc1` (stereo not drawn)?
LMPTP block: 0.6; Scp-1 inhibitor: -0.5; DNMT1 inh: 0.7; STEP block: -1.5; SUMO1-SIM PPI: 2.0; CSN inh: -8.3
